Data from ChEMBL document CHEMBL2086252, “Syntheses and evaluation of anticonvulsant activity of novel branched alkyl carbamates” (J Med Chem, 2012).

Assays:
[1] = Neurotoxicity in po dosed Sprague-Dawley albino rat assessed as minimal motor impairment by rotarod test; assay type: toxicity, organism-based; details: in vivo
In short: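 Rats dosed orally; 4 rats per time point after dosing. Neurotoxicity was scored as motor impairment or sedation and reported as number of animals affected over number tested.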

[2] = tested on: Rattus norvegicus; assay: Anticonvulsant activity in po dosed Sprague-Dawley albino rat assessed as protection against subcutaneous metrazol-induced seizures; assay type: functional
In short: (§1)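 Quantitative testing: rats dosed orally or ip in MES and scMet tests, and mice dosed ip, including the 6 Hz (32 mA) psychomotor seizure test. ED50 and TD50 were reported in mg/kg with ranges in parentheses. Protective index was calculated as TD50/ED50.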

[3] = tested on: Rattus norvegicus; assay: Protective index, ratio of TD50 for po dosed Sprague-Dawley albino rat by rotarod test to ED50 for po dosed Sprague-Dawley albino rat by maximal electroshock seizures test; assay type: functional
In short: (§2)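 Protective index calculated as TD50/ED50, with TD50 and ED50 taken from the same species and dosing route.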

[4] = tested on: Rattus norvegicus; assay: Protective index, ratio of TD50 for po dosed Sprague-Dawley albino rat by rotarod test to ED50 for po dosed Sprague-Dawley albino rat by subcutaneous metrazol seizures test; assay type: functional; in short: as §2
[5] = tested on: Rattus norvegicus; assay: Anticonvulsant activity in po dosed Sprague-Dawley albino rat assessed as protection against maximal electroshock-induced seizures; assay type: functional; in short: as §1

Structure (SMILES)	TD50 [1] [mg/kg]	ED50 [2] [mg/kg]	Ratio TD50/ED50 [3]	Ratio TD50/ED50 [4]	ED50 [5] [mg/kg]
NC(=O)OCC(COC(N)=O)c1ccccc1 [FELBAMATE]	> 500	> 250	20	>2	25
CCCC(CCC)C(=O)O [VALPROIC ACID]	–	646	–	–	–
